Data: ChEMBL document CHEMBL5532695, “4-Trifluoromethyl bithiazoles as broad-spectrum antimicrobial agents for virus-related bacterial infections or co-infections” (RSC Med Chem, 2024)
Converted amounts (≈) assume the structure as drawn. Values belong to the compound of their own block, whether it stands above or below them.

How the values were obtained:
[1] = test system: rhinovirus A16; experiment: Antiviral activity against 7 times rupintrivir passaged resistance model of Human rhinovirus 16 infected in human HeLa cells assessed as inhibition of viral replication; assay type: functional, organism-based; details: Rhinovirus A
Summary of the method: (§1)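 HeLa cells infected with RVA16 and serially passaged under compound, supernatants harvested at extensive CPE (3–6 dpi), clarified and titrated on HeLa; each passage used prior virus at MOI 0.01, drug concentration doubled when possible; after 7 passages RNA sequenced. Antiviral read-out: HeLa at 33 °C, 48 h, VP3 immunostaining with HRP secondary; EC50 from variable-slope sigmoidal fit.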

[2] = test system: rhinovirus A16; experiment: Antiviral activity against 7 times N-(4'-(Trifluoromethyl)-2-((3-(trifluoromethyl)phenyl)amino)-[4,5'-bithiazol]-2'-yl)benzamide passaged resistance model of Human rhinovirus 16 infected in human HeLa cells assessed as inhibition of viral replication; assay type: functional, organism-based; details: Rhinovirus A; summary of the method: as §1
[3] = test system: rhinovirus A16; experiment: microbe, parasite or virus in culture; details: Rhinovirus A, HeLa, 48 h
[4] = test system: Staphylococcus aureus; experiment: Antibacterial activity against Staphylococcus aureus; assay type: functional
[5] = test system: Bacillus subtilis; experiment: Bactericidal activity against Bacillus subtilis ATCC 6633 assessed as reduction in microbial growth measured after 18 hrs by CLSI based broth microdilution method; assay type: functional
Summary of the method: (§2)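 MBC by CLSI broth microdilution in Mueller–Hinton medium, triplicate. Inoculum 5 × 10^4 CFU per well. Read after 18 h at 35 ± 2 °C.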

[6] = test system: Pseudomonas aeruginosa; experiment: Synergistic antibacterial activity against colistin resistant MDR Pseudomonas aeruginosa SI-270 incubated for 18 to 24 hrs in presence of colistin by broth microdilution method; assay type: functional; details: time 18-24 hrs
Summary of the method: (§3)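 Minimum antibacterial concentration (MAC) by broth microdilution in Mueller–Hinton medium with a fixed subinhibitory colistin concentration of 2 μg mL−1 against colistin-resistant Gram-negative clinical isolates; inoculum 5 × 10^4 CFU per well, 35 ± 2 °C; triplicate.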

[7] = test system: Acinetobacter baumannii; experiment: Synergistic antibacterial activity against colistin/carbapenem resistant MDR Acinetobacter baumannii N50 incubated for 18 to 24 hrs in presence of colistin by broth microdilution method; assay type: functional; details: time 18-24 hrs; summary of the method: as §3
[8] = test system: Escherichia coli; experiment: Synergistic antibacterial activity against colistin resistant mcr-positive Escherichia coli SI-63 incubated for 18 to 24 hrs in presence of colistin by broth microdilution method; assay type: functional; details: time 18-24 hrs; summary of the method: as §3
[9] = test system: Enterococcus faecium; experiment: Antibacterial activity against Vancomycin resistant Enterococcus faecium SI-1831 assessed as reduction in microbial growth measured after 18 hrs by CLSI based broth microdilution method; assay type: functional
Summary of the method: (§4)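 Gram-positive clinical isolates; compounds dissolved in DMSO (50 mg mL−1 stock) and diluted in medium; MIC by CLSI broth microdilution in Mueller–Hinton medium, inoculum 5 × 10^4 CFU per well, read after 18 h at 35 ± 2 °C; triplicate.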

[10] = test system: Staphylococcus epidermidis; experiment: Bactericidal activity against linezolid-resistant Staphylococcus epidermidis SI-1266 assessed as reduction in microbial growth measured after 18 hrs by CLSI based broth microdilution method; assay type: functional
[11] = test system: enterovirus D68; experiment: microbe, parasite or virus in culture; details: Enterovirus D, HeLa, 48 h
[12] = molecular target: Phosphatidylinositol 4-kinase beta (Homo sapiens, UniProt Q9UBF8); experiment: Inhibition of recombinant full length his tagged PI4KB (unknown origin) incubated for 10 mins in presence of ATP by ADP-glo kinase assay
Phosphatidylinositol 4-kinase beta, sequence (Q9UBF8 whole entry): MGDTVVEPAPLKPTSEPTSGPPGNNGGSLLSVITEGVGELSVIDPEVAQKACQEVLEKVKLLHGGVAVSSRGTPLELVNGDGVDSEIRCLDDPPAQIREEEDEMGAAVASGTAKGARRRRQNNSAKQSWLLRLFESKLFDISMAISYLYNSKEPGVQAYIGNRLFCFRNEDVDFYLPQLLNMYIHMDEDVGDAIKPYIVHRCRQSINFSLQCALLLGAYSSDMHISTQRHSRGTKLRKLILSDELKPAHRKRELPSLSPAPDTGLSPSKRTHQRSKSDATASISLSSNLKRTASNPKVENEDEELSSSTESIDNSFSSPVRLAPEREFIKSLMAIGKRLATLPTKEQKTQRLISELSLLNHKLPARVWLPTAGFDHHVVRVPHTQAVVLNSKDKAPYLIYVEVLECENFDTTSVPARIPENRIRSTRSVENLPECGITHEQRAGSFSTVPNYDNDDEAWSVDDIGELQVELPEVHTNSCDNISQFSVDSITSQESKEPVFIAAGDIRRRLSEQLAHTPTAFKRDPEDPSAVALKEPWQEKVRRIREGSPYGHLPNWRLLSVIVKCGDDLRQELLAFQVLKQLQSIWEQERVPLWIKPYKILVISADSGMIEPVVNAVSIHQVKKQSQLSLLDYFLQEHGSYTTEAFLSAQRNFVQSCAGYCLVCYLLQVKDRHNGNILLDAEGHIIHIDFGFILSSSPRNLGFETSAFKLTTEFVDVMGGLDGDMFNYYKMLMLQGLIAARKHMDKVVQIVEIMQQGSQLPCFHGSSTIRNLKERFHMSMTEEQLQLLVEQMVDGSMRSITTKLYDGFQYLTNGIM

[13] = test system: Klebsiella pneumoniae; experiment: Synergistic antibacterial activity against Klebsiella pneumoniae ATCC 13833 incubated for 18 to 24 hrs in presence of colistin by broth microdilution method; assay type: functional; details: time 18-24 hrs
[14] = test system: Staphylococcus warneri; experiment: Bactericidal activity against oxacillin-resistant Staphylococcus warneri SI-5/2011 assessed as reduction in microbial growth measured after 18 hrs by CLSI based broth microdilution method; assay type: functional
[15] = Cytotoxicity against african green monkey Vero E6 cells assessed as reduction in cell viability by MTT assay; assay type: toxicity, cell-based; details: chlorocebus sabaeus, Vero E6 cells (Vero C1008)
Summary of the method: (§5)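 MTT viability on HeLa or VeroE6 cells, run in parallel with the antiviral assays. CC50 from variable-slope sigmoidal dose–response regression.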

[16] = test system: Staphylococcus haemolyticus; experiment: Antibacterial activity against oxacillin-resistant Staphylococcus haemolyticus SI-6/2011 assessed as reduction in microbial growth measured after 18 hrs by CLSI based broth microdilution method; assay type: functional; summary of the method: as §4
[17] = test system: Streptococcus pyogenes; experiment: Bactericidal activity against Streptococcus pyogenes ATCC 12344 assessed as reduction in microbial growth measured after 18 hrs by CLSI based broth microdilution method; assay type: functional; summary of the method: as §2
[18] = test system: Enterococcus faecium; experiment: Antibacterial activity against Vancomycin resistant Enterococcus faecium SI-3856B assessed as reduction in microbial growth measured after 18 hrs by CLSI based broth microdilution method; assay type: functional; summary of the method: as §4
[19] = test system: Acinetobacter baumannii; experiment: Synergistic antibacterial activity against Acinetobacter baumannii ATCC 17978 incubated for 18 to 24 hrs in presence of colistin by broth microdilution method; assay type: functional; details: time 18-24 hrs
[20] = test system: Escherichia coli; experiment: Synergistic antibacterial activity against Escherichia coli CCUGT incubated for 18 to 24 hrs in presence of colistin by broth microdilution method; assay type: functional; details: time 18-24 hrs
[21] = test system: Streptococcus pyogenes; experiment: Antibacterial activity against Streptococcus pyogenes ATCC 12344 assessed as reduction in microbial growth measured after 18 hrs by CLSI based broth microdilution method; assay type: functional
Summary of the method: (§6)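 MIC by CLSI broth microdilution in Mueller–Hinton medium, triplicate. Inoculum 5 × 10^4 CFU per well. Compounds taken up in DMSO (50 mg mL−1 stock) and diluted in medium. Read after 18 h at 35 ± 2 °C.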

[22] = test system: Enterococcus faecium; experiment: Bactericidal activity against Vancomycin resistant Enterococcus faecium SI-1831 assessed as reduction in microbial growth measured after 18 hrs by CLSI based broth microdilution method; assay type: functional
[23] = test system: Pseudomonas aeruginosa; experiment: Synergistic antibacterial activity against Pseudomonas aeruginosa ATCC 27853 incubated for 18 to 24 hrs in presence of colistin by broth microdilution method; assay type: functional; details: time 18-24 hrs
[24] = test system: Staphylococcus aureus; experiment: Antibacterial activity against methicillin-resistant Staphylococcus aureus ATCC 43300 assessed as reduction in microbial growth measured after 18 hrs by CLSI based broth microdilution method; assay type: functional; summary of the method: as §4
[25] = Cytotoxicity against human HeLa cells assessed as reduction in cell viability by MTT assay; assay type: toxicity, cell-based; summary of the method: as §5
[26] = test system: Staphylococcus aureus; experiment: Bactericidal activity against methicillin-resistant Staphylococcus aureus ATCC 43300 assessed as reduction in microbial growth measured after 18 hrs by CLSI based broth microdilution method; assay type: functional
[27] = test system: Staphylococcus aureus; experiment: Bactericidal activity against Staphylococcus aureus ATCC 25923 assessed as reduction in microbial growth measured after 18 hrs by CLSI based broth microdilution method; assay type: functional; summary of the method: as §2
[28] = test system: Enterococcus faecalis; experiment: Bactericidal activity against Enterococcus faecalis ATCC 29212 assessed as reduction in microbial growth measured after 18 hrs by CLSI based broth microdilution method; assay type: functional; summary of the method: as §2
[29] = test system: Bacillus subtilis; experiment: Antibacterial activity against Bacillus subtilis ATCC 6633 assessed as reduction in microbial growth measured after 18 hrs by CLSI based broth microdilution method; assay type: functional; summary of the method: as §6
[30] = test system: Zika virus; experiment: microbe, parasite or virus in culture; details: Vero C1008, 72 h
[31] = test system: Staphylococcus epidermidis; experiment: Antibacterial activity against linezolid-resistant Staphylococcus epidermidis SI-1266 assessed as reduction in microbial growth measured after 18 hrs by CLSI based broth microdilution method; assay type: functional; summary of the method: as §4
[32] = test system: Enterococcus faecium; experiment: Bactericidal activity against Vancomycin resistant Enterococcus faecium SI-3856B assessed as reduction in microbial growth measured after 18 hrs by CLSI based broth microdilution method; assay type: functional
[33] = test system: Enterococcus faecium; experiment: Bactericidal activity against Vancomycin/teicoplanin resistant Enterococcus faecium SI-759 assessed as reduction in microbial growth measured after 18 hrs by CLSI based broth microdilution method; assay type: functional
[34] = test system: Staphylococcus haemolyticus; experiment: Bactericidal activity against oxacillin-resistant Staphylococcus haemolyticus SI-6/2011 assessed as reduction in microbial growth measured after 18 hrs by CLSI based broth microdilution method; assay type: functional
[35] = test system: Staphylococcus warneri; experiment: Antibacterial activity against oxacillin-resistant Staphylococcus warneri SI-5/2011 assessed as reduction in microbial growth measured after 18 hrs by CLSI based broth microdilution method; assay type: functional; summary of the method: as §4
[36] = test system: Staphylococcus aureus; experiment: Antibacterial activity against Staphylococcus aureus ATCC 25923 assessed as reduction in microbial growth measured after 18 hrs by CLSI based broth microdilution method; assay type: functional; summary of the method: as §6
[37] = test system: Enterococcus faecalis; experiment: Antibacterial activity against Enterococcus faecalis ATCC 29212 assessed as reduction in microbial growth measured after 18 hrs by CLSI based broth microdilution method; assay type: functional; summary of the method: as §6
[38] = test system: Enterococcus faecium; experiment: Antibacterial activity against Vancomycin/teicoplanin resistant Enterococcus faecium SI-759 assessed as reduction in microbial growth measured after 18 hrs by CLSI based broth microdilution method; assay type: functional; summary of the method: as §4

Compound: CC(C)S(=O)(=O)n1c(N)nc2ccc(/C(=N/O)c3ccccc3)cc21 [ENVIROXIME]
- EC50 [1]: 0.027 µM
- EC50 [2]: 0.027 µM
- EC50 [3]: 0.049 µM

- MIC [4]: 32 µg/mL (≈ 68 µM)
Compound: CC(C)(C)C(=O)Nc1nc(C(F)(F)F)c(-c2csc(Nc3cccc(C(=O)O)c3)n2)s1

Compound: CC(C)(C)C(=O)Nc1nc(C(F)(F)F)c(-c2csc(Nc3cccc(C(F)(F)F)n3)n2)s1
- MBC [5]: 16 µg/mL
- MAC [6]: 64 µg/mL
- MAC [7]: 0.06 µg/mL
- MAC [8]: 1 µg/mL
- MIC [9]: > 64 µg/mL
- MBC [10]: > 64 µg/mL
- IC50 [11]: 6.74 µM
- IC50 [12]: Not Active
- MAC [13]: 2 µg/mL
- MBC [14]: > 64 µg/mL
- CC50 [15]: 46 µM
- MIC [16]: > 64 µg/mL
- MBC [17]: 8 µg/mL
- MIC [18]: > 64 µg/mL
- MAC [19]: 4 µg/mL
- MAC [20]: 2 µg/mL
- MIC [21]: 8 µg/mL
- MBC [22]: > 64 µg/mL
- MAC [23]: >64 µg/mL
- MIC [24]: 16 µg/mL
- CC50 [25]: 31.8 µM
- MBC [26]: > 64 µg/mL
- MBC [27]: > 32 µg/mL
- MBC [28]: 16 µg/mL
- MIC [29]: 8 µg/mL
- IC50 [30]: 6.9 µM
- MIC [31]: > 64 µg/mL
- MBC [32]: > 64 µg/mL
- MBC [33]: > 64 µg/mL
- MBC [34]: > 64 µg/mL
- MIC [35]: > 64 µg/mL
- IC50 [3]: 9.02 µM
- MIC [36]: 32 µg/mL
- MIC [37]: 8 µg/mL
- MIC [38]: 64 µg/mL
